Laboratory results reported in paper PMC7253076 (Cell chemical biology, 2019).
Values joined by “and” are separate entries in the source; they are usually repeats but may differ in a detail not shown here. Identical values can stand only once. Values belong to the compound of their own block, whether it stands above or below them.

Legend:
[1] = test system: CPA-treated motor neurons; assay: CPA-treated motor neurons, PKC/ABL inhibitors; assay type: cell-based; conditions: data not shown
[2] = test system: motor neurons differentiated from human induced pluripotent stem cells derived from a healthy patient; assay: Motor neuron CPA survival assay, healthy-patient iPSC-derived motor neurons; assay type: cell-based; conditions: CPA-treated healthy human motor neurons, 72 h
[3] = test system: kinases assayed in cell-free conditions; assay: Kinase selectivity score from published cell-free panels; assay type: biochemical
[4] = ref Tang et al., 2012; cited from earlier work
[5] = test system: mouse stem cell-derived motor neurons; conditions: CPA-treated; ref Thams et al., 2019; cited from earlier work
HGK [6] = biological target: HGK (Homo sapiens, UniProt O95819); assay: Cell-free radiolabeled ATP kinase assay; assay type: biochemical
Outline: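 Recombinant HGK and substrate with test compound in radiometric HotSpot assay at 25°C: ATP plus 33P-ATP at 10 μM final, 120 min, then spotted on P81 filter paper and washed. IC50 from 10 concentrations, 0.0002–0.1 μM in 2-fold steps. Otherwise single concentrations were used; the 371-kinase panel was run at 0.1 μM. Activity is % remaining versus DMSO alone.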

[7] = ref Goodfellow et al. (2013); cited from earlier work
[8] = test system: TNFα release in LPS-stimulated mouse N9 microglial cells; assay: TNFα ELISA in LPS-stimulated N9 microglia; assay type: cell-based; conditions: for EC50: Mus musculus, N9, 24 h, read-out: EC50 for decrease of TNFα secretion
Outline: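 N9 mouse microglia were plated at 8000 cells/well on gelatin in DMEM/10% FBS. At 24 h, cells were treated with LPS (E. coli O111:B4) plus test compound at stated concentrations. 24 h later, medium TNFα was measured by ELISA (A450, 540 nm correction). Viability of remaining cells was checked by AlamarBlue, 4 h at 37°C. n = 2 wells; means ± SEM.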

JNK pathway = assay: Western blots of JNK pathway in CPA-treated motor neurons; assay type: cell-based, mouse; conditions: western blot
Outline: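 Day-6 embryoid bodies from mouse ES cells (HB9::GFP reporter, human SOD1 transgene; RA 1 μM + SAG 0.5 μM) were given CPA 10 μM plus test compound 0.5 μM for 4 h, then lysed in HEPES/Triton/SDS buffer. Immunoblots used phospho-JNK (Thr183/Tyr185), phospho-c-Jun (Ser63), phospho-MKK4 (Ser257), total proteins and cleaved caspase 3 at 1:1000, with GAPDH at 1:3000. Signals normalised to GAPDH, phospho to total, and expressed as % of CPA; n = 2 differentiations; unpaired two-tailed t-tests.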

[9] = test system: human stem-cell-derived motor neurons carrying the ALS-causing SOD1^A4V mutation; assay: Motor neuron CPA survival assay, SOD1^A4V ALS motor neurons
HGK [10] = conditions: 1 μM; ref Goodfellow et al., 2013; cited from earlier work
[11] = test system: HIV-mediated microgliosis in the brain; conditions: mice, ref Marker et al. (2013), cited from earlier work
MLK3 = MLK3 (Homo sapiens, UniProt Q16584); assay: Cell-free radiolabeled ATP kinase assay; assay type: biochemical; conditions: for activity at MLK3: single concentration, cell-free
[12] = In vivo pharmacokinetics, IP injection or oral gavage; parameters: species or system mouse; conditions: for Brain AUC / Brain mean Cmax / Kp at 3 h / Cmax: mouse; for Brain AUC / Brain mean Cmax: ± SEM; for Kp at 3 h / Cmax: male, B6SJLF1/J; for Kp at 3 h: brain and plasma; for Cmax: plasma
Outline: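 Dosing solution: DMSO stock diluted to 2 mg/mL in 40% PEG-400 plus 55% of a 20% hydroxypropyl-β-cyclodextrin solution. Given at 10 mg/kg IP or by oral gavage to 8-week-old male wild-type B6SJLF1/J mice, n = 3 per route per time point. At 15 min, 3, 8 or 24 h: trunk blood (EDTA 50 mM final, plasma) and fresh brain taken. Analysed by LC-MS against calibration curves; means ± SEM.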

MLK1 = MLK1 (Homo sapiens, UniProt P80192); assay: Cell-free radiolabeled ATP kinase assay; assay type: biochemical; conditions: single concentration
Outline: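 MLK1 radiometric HotSpot assay: recombinant kinase and substrate at 25°C with ATP plus 33P-ATP at 10 μM final, 120 min, spotted on P81 paper and washed. Single-dose panel run at 0.1 μM; IC50 series for MLK1 spanned 0.002–1 μM in 2-fold steps. Read-out is % remaining activity versus DMSO.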

SOD1^G93A mutant rats = conditions: late-stage SOD1^G93A mutant rats; ref Trias et al., 2016; cited from earlier work
[13] = CPA 10 μM + compound 0.5 μM, 4 h
[14] = CPA-treated SOD1^A4V motor neurons

HGK (Homo sapiens, UniProt O95819), sequence (O95819 whole entry): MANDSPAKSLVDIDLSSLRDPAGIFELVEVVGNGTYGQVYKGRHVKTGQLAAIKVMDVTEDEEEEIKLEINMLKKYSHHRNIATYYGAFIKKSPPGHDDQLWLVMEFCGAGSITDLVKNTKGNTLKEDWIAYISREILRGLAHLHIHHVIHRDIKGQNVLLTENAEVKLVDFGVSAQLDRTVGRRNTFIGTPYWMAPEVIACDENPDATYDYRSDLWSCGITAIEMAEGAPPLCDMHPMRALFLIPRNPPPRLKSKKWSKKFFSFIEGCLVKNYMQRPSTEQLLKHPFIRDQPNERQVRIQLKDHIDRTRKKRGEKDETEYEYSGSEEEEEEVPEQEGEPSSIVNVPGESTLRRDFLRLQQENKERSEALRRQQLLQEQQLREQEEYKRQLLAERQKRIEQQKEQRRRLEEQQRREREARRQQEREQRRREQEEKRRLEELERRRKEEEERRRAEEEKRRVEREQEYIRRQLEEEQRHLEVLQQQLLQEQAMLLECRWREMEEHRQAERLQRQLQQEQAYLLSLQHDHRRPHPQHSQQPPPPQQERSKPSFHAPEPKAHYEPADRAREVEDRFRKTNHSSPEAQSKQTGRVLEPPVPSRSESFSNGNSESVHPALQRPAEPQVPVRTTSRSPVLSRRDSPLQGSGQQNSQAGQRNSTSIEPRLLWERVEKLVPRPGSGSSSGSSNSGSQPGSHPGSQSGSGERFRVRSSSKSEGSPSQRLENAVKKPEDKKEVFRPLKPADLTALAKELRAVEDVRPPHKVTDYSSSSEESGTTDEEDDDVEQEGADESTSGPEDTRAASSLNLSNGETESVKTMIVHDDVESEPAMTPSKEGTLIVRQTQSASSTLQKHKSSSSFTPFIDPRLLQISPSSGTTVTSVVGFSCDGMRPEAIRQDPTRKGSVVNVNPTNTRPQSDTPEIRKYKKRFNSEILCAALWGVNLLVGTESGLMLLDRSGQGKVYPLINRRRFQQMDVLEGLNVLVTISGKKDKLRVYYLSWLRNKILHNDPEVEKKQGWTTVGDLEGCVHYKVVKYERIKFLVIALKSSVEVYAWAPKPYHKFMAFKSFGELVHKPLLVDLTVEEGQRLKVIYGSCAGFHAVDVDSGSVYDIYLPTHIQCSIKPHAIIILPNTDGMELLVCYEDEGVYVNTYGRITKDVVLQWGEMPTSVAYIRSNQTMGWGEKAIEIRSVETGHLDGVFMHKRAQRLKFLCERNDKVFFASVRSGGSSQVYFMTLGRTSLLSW
MLK3, sequence (Q16584 whole entry): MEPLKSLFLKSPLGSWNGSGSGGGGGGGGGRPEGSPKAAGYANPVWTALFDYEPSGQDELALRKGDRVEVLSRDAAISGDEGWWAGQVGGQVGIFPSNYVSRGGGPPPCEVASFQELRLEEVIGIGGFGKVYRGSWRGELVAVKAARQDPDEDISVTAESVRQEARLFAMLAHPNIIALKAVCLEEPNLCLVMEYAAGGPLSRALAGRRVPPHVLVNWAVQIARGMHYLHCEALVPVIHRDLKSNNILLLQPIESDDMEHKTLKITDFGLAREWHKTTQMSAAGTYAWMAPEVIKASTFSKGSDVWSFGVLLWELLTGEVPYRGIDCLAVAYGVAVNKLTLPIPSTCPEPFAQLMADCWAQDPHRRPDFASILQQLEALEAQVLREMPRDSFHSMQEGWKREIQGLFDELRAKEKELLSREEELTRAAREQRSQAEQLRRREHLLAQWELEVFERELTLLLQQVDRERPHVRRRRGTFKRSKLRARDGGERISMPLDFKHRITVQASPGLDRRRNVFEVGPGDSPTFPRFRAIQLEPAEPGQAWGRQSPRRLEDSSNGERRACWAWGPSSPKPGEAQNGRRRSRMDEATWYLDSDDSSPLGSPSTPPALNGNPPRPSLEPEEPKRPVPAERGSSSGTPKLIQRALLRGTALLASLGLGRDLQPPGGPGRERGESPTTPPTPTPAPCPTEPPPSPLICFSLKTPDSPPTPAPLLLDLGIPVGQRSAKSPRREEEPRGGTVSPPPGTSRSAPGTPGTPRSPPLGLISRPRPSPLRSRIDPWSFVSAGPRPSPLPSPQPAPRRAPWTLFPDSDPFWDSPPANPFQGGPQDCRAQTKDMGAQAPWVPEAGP
MLK1, sequence (P80192 whole entry): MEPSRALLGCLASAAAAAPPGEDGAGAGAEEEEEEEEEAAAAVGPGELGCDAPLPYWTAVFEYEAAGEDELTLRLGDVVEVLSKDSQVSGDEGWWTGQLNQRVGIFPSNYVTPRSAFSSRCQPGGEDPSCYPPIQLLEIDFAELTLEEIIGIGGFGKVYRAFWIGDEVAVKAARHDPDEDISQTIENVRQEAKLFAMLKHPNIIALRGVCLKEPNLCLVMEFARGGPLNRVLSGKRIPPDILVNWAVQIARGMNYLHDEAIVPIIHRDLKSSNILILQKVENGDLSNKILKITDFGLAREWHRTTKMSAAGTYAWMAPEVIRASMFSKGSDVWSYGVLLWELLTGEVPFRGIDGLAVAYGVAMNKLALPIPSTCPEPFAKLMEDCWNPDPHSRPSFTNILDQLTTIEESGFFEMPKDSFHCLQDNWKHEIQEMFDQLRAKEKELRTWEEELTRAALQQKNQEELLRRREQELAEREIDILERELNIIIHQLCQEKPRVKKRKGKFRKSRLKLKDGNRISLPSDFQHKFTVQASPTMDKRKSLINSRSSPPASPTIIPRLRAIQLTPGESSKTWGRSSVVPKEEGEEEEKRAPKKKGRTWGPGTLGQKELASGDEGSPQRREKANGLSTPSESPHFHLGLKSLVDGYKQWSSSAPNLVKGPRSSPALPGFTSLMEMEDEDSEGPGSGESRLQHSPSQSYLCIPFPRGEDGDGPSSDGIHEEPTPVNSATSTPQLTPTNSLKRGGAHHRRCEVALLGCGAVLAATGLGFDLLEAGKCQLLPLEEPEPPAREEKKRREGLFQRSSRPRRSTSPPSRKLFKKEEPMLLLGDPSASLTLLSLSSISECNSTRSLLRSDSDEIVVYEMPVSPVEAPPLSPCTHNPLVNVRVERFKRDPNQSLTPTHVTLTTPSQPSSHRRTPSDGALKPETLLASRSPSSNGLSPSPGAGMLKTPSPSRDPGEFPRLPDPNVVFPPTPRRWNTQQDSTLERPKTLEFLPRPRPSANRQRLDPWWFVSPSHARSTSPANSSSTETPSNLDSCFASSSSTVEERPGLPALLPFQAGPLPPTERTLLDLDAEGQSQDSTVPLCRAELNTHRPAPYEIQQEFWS

SMILES: CS(=O)(=O)O.Cn1cc(C2=C(c3cn(CCCSC(=N)N)c4ccccc34)C(=O)NC2=O)c2ccccc21 [Ro-318220 mesylate]
- protection of CPA-treated motor neurons [1]: mildly protective

SMILES: Nc1ncc(C(=O)NC2CN(C(=O)C3CC3)C2)c2ccc(-c3cccc(F)c3)nc12 [GNE-495]
- rescue of CPA toxicity / neuroprotection [2]: neuroprotective
- selectivity score (kinases with <20% activity remaining / total kinases assayed) ([3]; 1 μM, cell-free, calculated from published data, ref Ndubaku et al., 2015): 0.01

SMILES: CCN(CC)CCNC(=O)c1c(C)[nH]c(/C=C2\C(=O)Nc3ccc(F)cc32)c1C [sunitinib]
- blood-brain barrier crossing [4]: does not readily cross the blood-brain barrier
- protection of motor neurons from ER stress [5]: protect motor neurons from ER stress

SMILES: CN1CCN(Cc2ccc(-c3cnc4[nH]cc(-c5ccc6[nH]ccc6c5)c4c3)cc2)CC1 [compound 1, 3-(1H-Indol-5-yl)-5-(4-((4-methylpiperazin-1-yl)methyl)phenyl)-1H-pyrrolo[2,3-b]pyridine, reference compound]
- IC50 (HGK [6]): 5.93 nM
- rescue of CPA toxicity / neuroprotection [2]: neuroprotective
- selectivity score (kinases with <20% activity remaining / total kinases assayed) ([3]; similar conditions, based on data from ref Goodfellow et al. (2013)): 0.36
- bioavailability (%F) as measured in the plasma [7]: 41
- EC50 [8]: 200 nM
- JNK activation (phospho-JNK Thr183/Tyr185) compared to CPA alone (JNK pathway; [13]): significantly decreased JNK activation
- phosphorylation of MKK4 at Ser257 (JNK pathway; [13]): attenuated the phosphorylation
- maximum motor neuron survival compared to untreated controls ([9]; CPA 33 μM, 72 h, CPA alone ~10%): 102%
- concentration at which maximum efficacy (Emax) was observed [9, 14]: 1 µM
- inhibition of HGK activity (HGK [10]): > 99%
- effect on HIV-mediated microgliosis in the brain ([11]; IP 10 mg/kg twice a day for 28 days): attenuate Human Immunodeficiency Virus (HIV)-mediated microgliosis
- tolerability over long-term dosing [11]: well-tolerated
- IC50 (MLK3): 18.6 nM
- Brain AUC ([12]; 10 mg/kg IP): 1568 (±147.1) μg/L•h
- Brain mean Cmax ([12]; 10 mg/kg IP): 208.8 (±10.21) μg/kg
- Brain AUC ([12]; 10 mg/kg OG): 567.2 (±110.5) μg/L•h
- Brain mean Cmax ([12]; 10 mg/kg OG): 83.35 (±21.40) μg/kg
- Kp at 3 h ([12]; ip, 10 mg/kg): 0.23
- Kp at 3 h ([12]; oral, 10 mg/kg): 0.19
- Cmax ([12]; ip, 10 mg/kg): 972 ng/mL
- Cmax ([12]; po, 10 mg/kg): 476 ng/mL

SMILES: CN1CC2CCC(C1)N2Cc1ccc(-c2cnc3[nH]cc(-c4cccc5[nH]ncc45)c3c2)cc1 [12e, 4-(5-(4-((3-Methyl-3,8-diazabicyclo[3.2.1]octan-8-yl)methyl)phenyl)-1H-pyrrolo[2,3-b]pyridin-3-yl)-1H-indazole]
- inhibition of MLK1 (MLK1): inability to inhibit MLK3 and MLK1
- inhibition of HGK activity (HGK [6]; single concentration, cell-free): strongly inhibited HGK activity
- effect on TNFα release at 0.5 μM ([8]; 0.5 μM, LPS-stimulated N9 microglia): did not inhibit TNFα release
- effect on TNFα levels ([8]; LPS-stimulated N9 microglia): did not significantly decrease TNFα levels
- neuroprotection in CPA survival assay [9, 14]: highly neuroprotective
- activity at MLK3 (MLK3): little activity at MLK3

- IC50 (HGK [6]): 0.3 nM
- EC50 [8]: ~470 nM
- activity at MLK3 (MLK3): slightly decreased inhibition of MLK3
- Brain AUC ([12]; 10 mg/kg IP): 11570 (±1655) μg/L•h
- Brain mean Cmax ([12]; 10 mg/kg IP): 1162 (±91.99) μg/kg
- Brain AUC ([12]; 10 mg/kg OG): 8429 (±1458) μg/L•h
- Brain mean Cmax ([12]; 10 mg/kg OG): 658.9 (±257.7) μg/kg
- brain Cmax ([12]; IP-injected animals, 10 mg/kg): 1162 ng/g and 2.60 μM
- Kp at 3 h ([12]; ip, 10 mg/kg): 3
- Kp at 3 h ([12]; oral, 10 mg/kg): 3.3
- Cmax ([12]; ip, 10 mg/kg): 454 ng/mL
- Cmax ([12]; po, 10 mg/kg): 184 ng/mL
SMILES: OCCN1CCN(Cc2ccc(-c3cnc4[nH]cc(-c5cccc(Cl)c5)c4c3)cc2)CC1 [Prostetin/12k, 2-(4-(4-(3-(3-Chlorophenyl)-1H-pyrrolo[2,3-b]pyridin-5-yl)benzyl)piperazin-1-yl)ethan-1-ol]
- concentrations that significantly attenuated TNFα release ([8]; LPS-stimulated N9 microglia): ≥ 0.5 µM
- potency relative to compound 1 (fold less potent) ([8]; suppression of TNFα release): ~ 5 x
- inhibition of JNK pathway components (JNK pathway; Fig. S2): effectively inhibit the same JNK pathway components as compound 1
- concentration at which maximum efficacy (Emax) was observed [9, 14]: 0.5 µM
- EC50 ([9]; Homo sapiens, Neuron, 72 h, read-out: EC50 in motor neuron survival assay): 100 nM

SMILES: COc1cc(Nc2c(C#N)cnc3cc(OCCCN4CCN(C)CC4)c(OC)cc23)c(Cl)cc1Cl [bosutinib]
- protection of CPA-treated motor neurons [1]: mildly protective

SMILES: Cc1ccc(NC(=O)c2ccc(CN3CCN(C)CC3)cc2)cc1Nc1nc(-c2cccnc2)cs1 [masitinib]
- effect on microgliosis and disease progression (SOD1^G93A mutant rats): attenuate microgliosis and slow disease progression
